High-throughput results deposited in PubChem by several laboratories.
procasp7 counter: procaspase-7 activators, primary screen, counter-screen for procaspase-3 activator project, biochemical, absorbance, HTS, human. AID 463210, 2010. 330,000 tested, 0.093% active. activation, % at 8.5 µM. recombinant procaspase-7, Ac-DEVD-pNA absorbance 405 nm; D23A/D198A/D206A triple mutant, cannot self-cleave; scale: DMSO 0, 5 µM enzyme 100;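 active means percent activation above the screen-wide mean plus 3 SD, cut at about 25% in these data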
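buffer or medium = Zinc-free HEPES/NaCl buffer, pH 7.4 | material = Procaspase-7 triple mutant (PC-7 D3A) | input = 2 µM procaspase-7 mutant as dispensed | signal = Epi-absorbance of released pNA at 405 nm, two timepoints | timing = 1 h preincubation, 2 h reaction | replicates = singlicate compound testing | evaluation = % activation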
proCasp3 act: activators of human procaspase-3 D3A mutant, primary screen, biochemical, absorbance, PC-3 D3A mutant, single concentration; activation, % at 8.5 µM; 330,000 tested, 0.11% active; recombinant procaspase-3 D3A, Ac-DEVD-pNA absorbance 405 nm; Caspase-3 (Homo sapiens), P42574;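 active means activation above the mean of all tested compounds plus 3 SD, cut at about 21% in these data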
Target sequence (P42574 whole entry D9A/D28A/D175A): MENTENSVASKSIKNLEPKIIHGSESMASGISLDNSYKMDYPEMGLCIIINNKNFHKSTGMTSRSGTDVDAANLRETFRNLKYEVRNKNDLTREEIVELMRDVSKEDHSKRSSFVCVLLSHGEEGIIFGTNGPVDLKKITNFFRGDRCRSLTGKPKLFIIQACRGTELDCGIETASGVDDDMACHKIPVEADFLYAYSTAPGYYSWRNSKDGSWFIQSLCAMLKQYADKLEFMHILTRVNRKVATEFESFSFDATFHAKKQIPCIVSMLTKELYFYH
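assay system = Procaspase-3 D3A mutant | signal = absorbance at 405 nm, 0 and 120 min | times = 1 h preincubation plus 2 h reaction at 25 °C | repeats = single replicate | read-out = % activation between DMSO and enzyme-spiked controls | medium = Zinc-free HEPES saline buffer with Triton X-100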
KLK7 zymogen act: proKLK7 zymogen activators, primary screen, biochemical, fluorescence intensity; Kallikrein-7 (Homo sapiens), P49862; AID 652039, 2013; activation, % at 7 µM; purified proKLK7, EDANS-DABCYL substrate fluorescence; 100% is mature enzyme control, 0% vehicle; 370,000 tested, 0.9% active;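 active means activation above the mean of all tested compounds plus 3 SD, computed per campaign excluding outliers beyond control limits, cut at about 13% in these data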
Neddyl block: inhibitors of cullin neddylation, primary screen, biochemical, TR-FRET, uHTS, NAE and Ubc12. 360,000 tested, 0.58% active. calls only at 25 µM. NEDD8-conjugating enzyme Ubc12 (Homo sapiens) + NEDD8-activating enzyme E1 regulatory …; in the data active means inhibition above about 36%
Neddyl conf: blockade of NEDD8 conjugation to cullin – biochemical, TR-FRET, single concentration, confirmation. 1,800 tested, 13% active. shares compounds with Neddyl block. TR-FRET cullin neddylation biochemical assay. AID 652217, 2013. calls only at 25 µM; in the data active means inhibition above about 40%;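 further: neddylation substrate is the cullin 1 ring ligase complex with SKP2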
Large screens that a line does not name were inactive (follow-up assays come after a bar, where shown). Sampled rows, rich in hits. Any-hit rate of the full collection: about 1.6%.

Cc1ccc(-c2ccc(CCC(=O)O)n2CC2CCCO2)cc1 (stereo not given)	none (not shown: Neddyl block)
COCCCNCC(O)COc1ccccc1F (stereo not given)	none
COc1cc(/C=N/NC(=O)c2ccc3nc[nH]c3c2)cc(OC)c1OC	none (no result: KLK7 zymogen act, Neddyl block)
CCCCC[n+]1ccn(-c2nc3ccccc3nc2[N-]S(=O)(=O)c2ccc(C)cc2)c1	Neddyl block active | Neddyl conf inactive
CCCOc1ccc(-c2cc(C(F)(F)F)c(C#N)c(SCC(=O)O)n2)cc1	Neddyl block active | Neddyl conf inactive
CN(C)c1ccc(/C=N/NC(=O)c2cccc(N3CCCC3=O)c2)cc1	Neddyl block active | Neddyl conf inactive
COc1ccc(C2NC3=C(CCC3)C3(C#N)C(OC)(OC)N=C(N)C23C#N)cc1 (stereo not given)	Neddyl block active (no result: KLK7 zymogen act) | Neddyl conf inactive
CC(C)(C)NC(=O)c1cc2c(ccc3ccccc32)oc1=O	none (not shown: Neddyl block)
COc1ccc(C(=O)CCC(=O)N2CCN(c3ccc(N4CCOCC4)nn3)CC2)cc1	Neddyl block active
CN(C)c1ccc(/C=N/NC(=O)COc2ccccc2)cc1	Neddyl block active | Neddyl conf active
O=C(O)CCc1ccc(-c2ccccc2)n1CC1CCCO1 (stereo not given)	Neddyl block active
Cc1ccc2[nH]c(=O)c3cc(C(=O)NCCC(C)C)sc3c2c1	none (no result: procasp7 counter, proCasp3 act)
Cc1cc(=O)oc2cc(OCC(=O)c3ccccc3)ccc12	none
CCOC(=O)c1nc(C)sc1-c1ccnn1S(=O)(=O)c1cccc(Cl)c1	Neddyl block active | Neddyl conf inactive
CC(=O)c1c(C)[nH]c(C(=O)COc2ccc3ccc(=O)oc3c2)c1C	Neddyl block active | Neddyl conf inactive
O=S(=O)([N-]c1nc2ccccc2nc1-[n+]1ccc(CCCc2ccccc2)cc1)c1cccs1	none
CN(C)Cc1csc(Nc2ccc(C(=O)c3ccccc3)cc2)n1	none (no result: procasp7 counter, proCasp3 act)
CCOC(=O)C1=C(C)NC(C)=C(C(=O)OCC)C1C(=O)OCC(=O)NC(C)c1ccccc1 (stereo not given)	Neddyl block active (not shown: procasp7 counter, proCasp3 act)
COc1ccc2oc(C(=O)OCC(=O)N(C)Cc3ccccc3)c(C)c2c1	none (not shown: Neddyl block)
Cc1cccc(-c2cc3nc4c(c(N5CCCC(O)C5)n3n2)CCC4)c1 (stereo not given)	Neddyl block active
COc1ccc(C2NC(=O)c3ccccc3O2)c(OC)c1OC (stereo not given)	Neddyl block active | Neddyl conf inactive
CN1C(C(=O)NCc2cccc(Br)c2)CC2Cn3c(nc4cc5ccccc5cc43)C21 (stereo not given)	none
COc1cc(NC(=O)C2CCN(c3nnc(-n4cccc4)s3)CC2)cc(OC)c1	none (no result: procasp7 counter, proCasp3 act, Neddyl block)
CCCCCCCCN1C(=O)[C@@H](CC(=O)N2CCN(C(=O)OCC)CC2)C[C@@]2(C(=O)OC)C1=C[C@H](COCc1ccccc1)O[C@@H]2C	none (no result: procasp7 counter, proCasp3 act, Neddyl block)
COc1cc(C(=O)N/N=C/c2sc(N3CCOCC3)nc2-c2ccccc2)cc(OC)c1OC	Neddyl block active | Neddyl conf inactive
Cc1cccc(-n2c(O)c(C=Nc3cc(O)ccc3C)c3ccccc3c2=O)n1	none
COc1ccc(-c2cc(C(=O)N(C)CC(=O)Nc3ccccc3Br)c3ccccc3n2)cc1OC	Neddyl block active | Neddyl conf active
c1cc(Nc2ncnc3sccc23)cc(-c2nnc3n2CCCCC3)c1	none
CSc1ccc(C2Nc3cccc4cccc(c34)N2)cc1	none
CCCC[n+]1ccn(-c2nc3ccccc3nc2[N-]S(=O)(=O)c2cccs2)c1	Neddyl block active | Neddyl conf inactive
